Substitutions are numbered along the chain they refer to. Names may count otherwise.
Tests used:
[1] = target: T1, Psp2,6ST(15–501)-His6 (Photobacterium sp. JT-ISH-224, UniProt A8QYL1, A366G); assay: sialyltransfer, HPLC with fluorescence detection, Michaelis-Menten fit; format: biochemical; conditions: 20 °C, labelled compound
T1 sequence (A8QYL1 15-501 A366G): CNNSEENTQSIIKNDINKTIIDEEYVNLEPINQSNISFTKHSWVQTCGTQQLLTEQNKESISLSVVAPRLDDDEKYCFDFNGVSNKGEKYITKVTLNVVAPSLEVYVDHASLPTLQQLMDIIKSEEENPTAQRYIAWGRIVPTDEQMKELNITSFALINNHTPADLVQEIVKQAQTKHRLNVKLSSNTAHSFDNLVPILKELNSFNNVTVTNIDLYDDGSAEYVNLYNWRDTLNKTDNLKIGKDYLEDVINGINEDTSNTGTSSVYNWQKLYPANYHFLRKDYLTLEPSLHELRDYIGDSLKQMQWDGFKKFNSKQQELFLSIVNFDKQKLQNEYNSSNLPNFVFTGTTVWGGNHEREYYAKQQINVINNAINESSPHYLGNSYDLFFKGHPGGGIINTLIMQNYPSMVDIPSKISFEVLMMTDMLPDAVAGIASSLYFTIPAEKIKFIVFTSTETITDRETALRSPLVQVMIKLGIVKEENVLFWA

[2] = target: T2, His6-Pd2,6ST(16–497) (Photobacterium damselae, UniProt O66375); assay: donor hydrolysis, capillary electrophoresis, Michaelis-Menten fit; format: biochemical; conditions: donor hydrolysis (water as acceptor); pH 8.0; 37 °C
T2 sequence (O66375 16-497): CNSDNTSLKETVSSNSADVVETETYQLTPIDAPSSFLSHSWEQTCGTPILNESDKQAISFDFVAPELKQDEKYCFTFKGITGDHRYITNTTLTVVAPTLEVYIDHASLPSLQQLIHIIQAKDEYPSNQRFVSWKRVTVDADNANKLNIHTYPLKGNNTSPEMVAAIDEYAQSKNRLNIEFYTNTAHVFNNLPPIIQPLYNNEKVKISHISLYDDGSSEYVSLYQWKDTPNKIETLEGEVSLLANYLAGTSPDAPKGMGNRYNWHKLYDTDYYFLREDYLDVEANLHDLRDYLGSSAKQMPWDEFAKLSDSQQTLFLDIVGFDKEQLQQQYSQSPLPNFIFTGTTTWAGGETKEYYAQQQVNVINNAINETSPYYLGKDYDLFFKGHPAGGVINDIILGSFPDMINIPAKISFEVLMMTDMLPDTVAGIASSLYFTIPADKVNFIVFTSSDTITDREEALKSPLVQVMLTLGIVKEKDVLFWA
Procedure, shortened: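 Recombinant enzyme (6 μM) was incubated with CMP-Neu5Ac (10, 20, 40, 60, 80 and 100 mM) in 200 mM Tris-HCl pH 8.0 for 20 min, with no acceptor, in duplicate. Reactions were stopped with ethanol and centrifuged. Supernatants were run by capillary electrophoresis in 25 mM sodium tetraborate pH 9.4, with PDA detection at 200 and 254 nm. Kinetic parameters came from a Michaelis-Menten fit of the duplicate means.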

[3] = substrate: CC(=O)N[C@H]1[C@H]([C@H](O)[C@H](O)CO)O[C@](OP(=O)(O)OC[C@H]2O[C@@H](n3ccc(N)nc3=O)[C@H](O)[C@@H]2O)(C(=O)O)C[C@@H]1O; assay: donor hydrolysis, capillary electrophoresis, Michaelis-Menten fit; format: biochemical, Photobacterium sp. JT-ISH-224; conditions: donor hydrolysis (water as acceptor), pH 8.0, 20 °C
[4] = substrate: CC(=O)N[C@H]1[C@H]([C@H](O)[C@H](O)CO)O[C@](OP(=O)(O)OC[C@H]2O[C@@H](n3ccc(N)nc3=O)[C@H](O)[C@@H]2O)(C(=O)O)C[C@@H]1O; assay: sialyltransfer, HPLC with fluorescence detection, Michaelis-Menten fit; format: biochemical, Photobacterium sp. JT-ISH-224; conditions: LacβMU 1.0 mM as acceptor, pH 8.0, 20 °C
[5] = substrate: Cc1cc(=O)oc2cc(O[C@@H]3O[C@H](CO)[C@@H](O[C@@H]4O[C@H](CO)[C@H](O)[C@H](O)[C@H]4O)[C@H](O)[C@H]3O)ccc12; assay: as above; format: biochemical, Photobacterium sp. JT-ISH-224; conditions: CMP-Neu5Ac 1.0 mM, pH 8.0, 20 °C

Work on GalNAcα2AA yielded a Km ([1]; CMP-Neu5Ac 4.0 mM, pH 5.0) of 5.5 ± 1 mM.

In the case of `CC(=O)N[C@H]1[C@@H](OC[C@H](N)C(=O)O)O[C@H](CO)[C@H](O)[C@@H]1O` [GalNAcαSer], the Km ([1]; CMP-Neu5Ac 2.0 mM, pH 8.0) is reported as 1.7 ± 0.7 mM.

For `CC(=O)N[C@H]1[C@H]([C@H](O)[C@H](O)CO)O[C@](OP(=O)(O)OC[C@H]2O[C@@H](n3ccc(N)nc3=O)[C@H](O)[C@@H]2O)(C(=O)O)C[C@@H]1O` [CMP-Neu5Ac], the “Km (mM)” value [2] was “(1.8±0.4)×10 mM”.

Molecule `CC(=O)N[C@H]1[C@@H](O[C@H](C)[C@H](N)C(=O)O)O[C@H](CO)[C@H](O)[C@@H]1O` [GalNAcαThr] has a Km ([1]; CMP-Neu5Ac 4.0 mM, pH 8.0) of 7.2 ± 3 mM.

B1: Psp2,6ST(15–501)-His6 (Photobacterium sp. JT-ISH-224) (protein)
chain: T1 sequence (A8QYL1 15-501 A366G) with G352A
Molecule B1 has a kcat [3] of 4.83 ± 0.5 s⁻¹ and a kcat/Km [3] of 283 M⁻¹ s⁻¹.

B2: Psp2,6ST(15–501)-His6 (Photobacterium sp. JT-ISH-224; A366G) (protein)
chain: T1 sequence (A8QYL1 15-501 A366G)
With B2 the Km [4] was “(6.3±0.5)×10^−1 mM”, the kcat [4] was 2.17 ± 0.167 s⁻¹ and the kcat/Km [4] was 3500 M⁻¹ s⁻¹. For the same molecule, the Km [5] was “(4.1±0.4)×10^−1 mM”, the kcat [5] was 1.67 ± 0.167 s⁻¹ and the kcat/Km [5] was 4000 M⁻¹ s⁻¹.

Reference: publication PMC9416874 (Carbohydrate research, 2014)
